Results collected from several papers.
Protocols differ between the studies behind these lines.

O=c1[nH]cc(F)c(=O)[nH]1
IC50 (HEp-2; cell growth or viability; WST-1; 48 h): 9.3 µM

COc1cc(Nc2nccc(-c3cnn4nc(OC)ccc34)n2)cc(C(F)(F)F)c1
IC50 (NCI-H441; cell growth or viability; ATP luminescence): 0.57 µM

CC(C)(C=O)Cc1cc(C(C)(C)C)c(O)c(C(C)(C)C)c1
IC50 (FaDu; cell growth or viability; 72 h): > 20 µM

COc1ccc(-c2nc3ccccc3n2Cc2ccccc2)cc1OC
IC50 (MCF7; cell growth or viability; MTT): 22.2 µM

CC(C)c1ccccc1S(=O)(=O)c1cc(N)c2ncccc2c1[N+](=O)[O-]
IC50 (FaDu; cell growth or viability; 72 h): > 20 µM

O=c1cc(-c2ccc(O)c(O)c2)oc2cc(O)cc(O)c12
IC50 (HEp-2; cell growth or viability; WST-1; 48 h): 10.7 µM

CCCCCCCCCCCC(=O)Oc1c(C)c(O)c(C(=O)/C=C/c2ccccc2)c(OC)c1C
IC50 (FaDu; cell growth or viability; SRB; 72 h): > 50 µM

CCOc1cc(OCC)cc(C(=O)O[C@@H]2CN3Cc4c(cc5c(c4OC)OCO5)[C@@]24C=C[C@H](OC)C[C@@H]34)c1
IC50 (SAOS-2; cell growth or viability; WST-1): 2.8 µM

CCn1cnc2ccc(/C=C/C(=O)NO)cc2c1=O
IC50 (SW-620; cell growth or viability; SRB; 48 h): 6.69 µM

CC(C)NCC(O)c1ccc(O)c(O)c1 (racemic)
IC50 (THP-1; TNF-α release; inhibitor; 17 h; LPS-stimulated): 0.016 µM

COc1cc2nc(N3CCN(C(=O)c4ccco4)[C@H]4CCCC[C@H]43)nc(N)c2cc1OC (racemic)
IC50 (FaDu; cell growth or viability; 72 h): 14.1 µM

N#Cc1cc([N+](=O)[O-])c2sc(C(N)=O)[n+]([O-])c2c1
IC50 (THP-1; TNF-α release; inhibitor; ELISA; 17 h; LPS-stimulated): 1.95 µM

CN1/C(=N/c2ccc(Cl)cc2)c2cc(C(N)=O)nc3c(N)c(Cl)c(N)c1c23
IC50 (Calu-3; cell growth or viability): 10.4 µM

Cc1ccc2nc(-c3c(F)cccc3Cl)[nH]c2c1
IC50 (MCF7; cell growth or viability; MTT; 48 h): > 100 µM

COc1c2c(cc3c1OCO3)[C@]13C=C[C@H](OC)C[C@H]1N(C2)C[C@H]3OC(=O)c1cccc(C)c1
IC50 (SAOS-2; cell growth or viability; WST-1): > 10 µM

CC(C)C[C@H](NC(=O)[C@H](Cc1ccccc1)NC(=O)c1cnccn1)B(O)O
IC50 (SAOS-2; cell growth or viability; ATP luminescence): 0.025 µM

O=C(/C=C/c1ccc2ncn(CC3CCCCC3)c(=O)c2c1)NO
IC50 (SW-620; cell growth or viability; SRB; 48 h): 1.16 µM

CC[C@@]1(O)C(=O)OCc2c1cc1n(c2=O)Cc2cc3ccccc3nc2-1
IC50 (P388; cell growth or viability; MTT; 96 h): 0.004 µM

Clc1ccc(Cn2c(-c3ccc(Cl)cc3)nc3ccccc32)cc1
IC50 (MCF7; cell growth or viability; MTT): 8.56 µM

COc1ccc2c(c1OC)C(=O)O[C@@H]2[C@H]1c2c(cc3c(c2OC)OCO3)CCN1C
IC50 (FaDu; cell growth or viability; 72 h): 15.2 µM

COc1cccc2c1C(=O)c1c(O)c3c(c(O)c1C2=O)C[C@@](O)(C(=O)CO)C[C@@H]3O[C@H]1C[C@H](N)[C@H](O)[C@H](C)O1
IC50 (SUM159; cell growth or viability; MTT; 48 h): 4 µM

N#Cc1ccc(COC[C@H]2O[C@@H](n3c(NCc4ccc(Cl)c(Cl)c4)nc4c(N)ncnc43)[C@H](O)[C@@H]2O)cc1
IC50 (FaDu; cell growth or viability; 72 h): > 20 µM

CC(C)[C@H](N)C(=O)N1CCC[C@H]1B(O)O
IC50 (NOMO-1; cell growth or viability; ATP luminescence; 5 days): 0.031 µM

Cc1cc(-c2nc(C(=O)Nc3cc4oc(N5CCOCC5)nc4nc3N3CC[C@@H](O)C3)co2)ccn1
IC50 (A20; cell growth or viability; 5 days): 2.45 µM
